High-throughput results as filed in PubChem BioAssay.
In the library only some 1.2% were active in any assay of this set; here they are far more common.
procasp3 activ – procaspase-3 (human) activation | P42574 | recombinant procaspase-3 D3A, Ac-DEVD-pNA absorbance 405 nm | activation, % at 8.5 µM | hit rate 0.11% among 330,000;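 active = activation above the mean of all tested compounds plus 3 SD, cut at about 21% in these data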
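Technique: 405 nm absorbance of p-nitroaniline, reads at 0 and 120 min; Test system: Procaspase-3 D3A mutant; Incubation: 1 h enzyme-compound preincubation, then 2 h substrate reaction, 25 °C; Repeats: singlicate, each compound tested once; Benchmarks: low control DMSO wells, high control DMSO plus 5 µM PC-3 D3A.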
procasp7 counter – activates human procaspase-7, counter-screen for procaspase-3 activators | P55210 | recombinant procaspase-7, Ac-DEVD-pNA absorbance 405 nm; D23A/D198A/D206A triple mutant, cannot self-cleave; scale: DMSO 0, 5 µM enzyme 100 | activation, % at 8.5 µM | hit rate 0.093% among 330,000;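 active = percent activation above the screen-wide mean plus 3 SD, cut at about 25% in these data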
Target sequence (P55210 whole entry D23A/D198A/D206A): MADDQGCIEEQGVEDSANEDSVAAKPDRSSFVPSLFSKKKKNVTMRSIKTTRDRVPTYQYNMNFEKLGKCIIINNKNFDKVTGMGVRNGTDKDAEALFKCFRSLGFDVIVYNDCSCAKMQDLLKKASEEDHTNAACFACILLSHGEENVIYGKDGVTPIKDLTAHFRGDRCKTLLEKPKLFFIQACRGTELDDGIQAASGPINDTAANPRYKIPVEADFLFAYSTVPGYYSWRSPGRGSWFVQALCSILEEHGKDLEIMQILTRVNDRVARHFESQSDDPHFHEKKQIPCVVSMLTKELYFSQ
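Detection: p-Nitroaniline absorbance at 405 nm, read at 0 and 120 min; system: Uncleavable procaspase-7 mutant enzyme; evaluation: % activation from two-timepoint absorbance difference, scaled to controls; times: 1 h enzyme–compound preincubation and 2 h substrate reaction, both 25 °C; buffer or medium: Zinc-free HEPES pH 7.4 with 300 mM NaCl, 0.01% Triton X-100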
PP5 primary – blocks human protein phosphatase 5 activity. P53041. hit rate 0.18% among 320,000. AID 1987. inhibition, % at 6.7 µM. purified PP5c, OMFP substrate fluorescence;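 active = inhibition above the campaign's mean inhibition across all tested compounds plus 3 SD, cut at about 9.5% in these data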
PP1 inh – PP1-alpha (human) inhibition in PP5 counter-screen; inhibition, % at 6.7 µM; purified PP1alpha, OMFP fluorescence; hit rate 0.9% among 320,000;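 active = inhibition above the mean inhibition of all tested compounds plus 3 SD, computed separately for each screening campaign, cut at about 15% in these data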
Target sequence (P62136 whole entry, looked up): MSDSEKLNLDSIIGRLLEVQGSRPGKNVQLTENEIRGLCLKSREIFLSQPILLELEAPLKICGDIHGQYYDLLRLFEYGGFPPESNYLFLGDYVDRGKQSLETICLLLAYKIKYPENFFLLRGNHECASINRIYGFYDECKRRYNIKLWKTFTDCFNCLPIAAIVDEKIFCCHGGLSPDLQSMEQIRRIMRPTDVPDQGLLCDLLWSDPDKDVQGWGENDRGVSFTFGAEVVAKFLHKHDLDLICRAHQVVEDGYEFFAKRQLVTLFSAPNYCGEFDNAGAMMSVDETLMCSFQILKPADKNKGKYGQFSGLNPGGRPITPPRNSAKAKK
PC3 dual counter – activates human procaspase-3, dual activator counter-screen | shares compounds with procasp7 counter | recombinant PC-3 D3A, Ac-DEVD-pNA absorbance 405 nm; aspartates 9, 28, 175 changed to alanine; 100% = enzyme control | activation, % at 8.5 µM | 290 tested, under 10 active;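 active = mean percent activation across triplicates above a set limit taken from the earlier primary procaspase-3 screen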
Procasp7 act – confirmation of dual procaspase activators: human procaspase-7 activation; shares compounds with procasp7 counter; 290 tested, under 10 active; recombinant procaspase-7, Ac-DEVD-pNA absorbance 405 nm; D23A/D198A/D206A mutant that cannot self-cleave; activation, % at 8.5 µM;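 active = mean activation above a set limit carried over from the earlier primary screen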
Hits are given with their value; . = inactive; / = no result given.

SMILES | procasp3 activ | procasp7 counter | PP5 primary | PP1 inh | PC3 dual counter | Procasp7 act
O=Cc1ccc(N2N=C(c3ccccc3)CC2c2ccccc2)cc1 (stereo unspecified) | . | . | . | . | / | /
CCOC(=O)c1cc(-c2ccc3c(c2)OCCO3)nc2c1c(C)nn2CCC#N | 25.2 | 53.9 | . | . | . | .
Cc1c(Cc2ccccc2)c(=O)oc2cc(O)ccc12 | 25.2 | 27.3 | . | . | . | .
Cc1c(CC(=O)N2CCN(C(=O)C3COc4ccccc4O3)CC2)c(=O)oc2c(C)c(O)ccc12 (stereo unspecified) | 26.7 | 26.2 | . | . | . | .
C#CCN1Cc2ccccc2Oc2cc(Br)ccc2S1(=O)=O | . | . | / | / | / | /
c1ccc(N2CC3CCc4ccccc4C3=N2)cc1 (stereo unspecified) | 39.3 | 72.4 | . | . | . | .
O=c1oc2ccccc2cc1-c1nc2c(s1)CCCC2 | . | 96 | . | . | . | .
Cc1c(CCC(=O)NC2CC2)c(=O)oc2c(C)c(O)ccc12 | 28 | 27 | . | . | . | .
CC(C)COc1ncnc2c1sc1nc3c(cc12)COC(C)(C)C3 | . | . | . | . | / | /
Cc1cc(C)cc(NC(=O)CSc2nc3ccccc3nc2N2CCCC2)c1 | . | 39.1 | . | . | . | .
Cc1ccc2nc(NCc3ccccc3)c(C#N)cc2c1 | . | 51.7 | . | . | . | .
CCOc1ccc2nc(N3C(=O)C(O)=C(C(=O)c4ccco4)C3c3ccco3)sc2c1 (stereo unspecified) | . | . | . | . | / | /
FC(F)(F)c1ccc(CN2C[C@@H]3C(c4ccc(C(F)(F)F)cc4)C4(c5cccnc5)CC3(C4)[C@H]2c2ccccc2)cc1 (stereo partly specified) | . | . | . | . | / | /
C[C@H](CO)N1C[C@H](C)[C@H](CN(C)S(=O)(=O)c2ccccc2)Oc2ccc(NC(=O)NC3CCCCC3)cc2CC1=O | . | . | / | / | / | /
COC(/C(=N/O)c1ccc(Cl)cc1)c1ccccc1 (stereo unspecified) | . | . | . | . | / | /
CN(C)c1nc(-c2ccccc2)c2cnn(Cc3ccccc3)c2n1 | . | 34 | . | . | . | .
O=c1c(-c2nnc(SCc3ccc(Cl)cc3Cl)o2)cccn1Cc1ccccc1 | 24 | 87 | . | 16 | . | .
S=c1[nH]nc(-c2ccc(Cl)cc2)n1Cc1ccccc1 | . | . | . | . | / | /
O=C(NC(=O)c1cccc(Cl)c1)OC[C@@H]1CCCN2CCCCC12 (stereo partly specified) | . | . | . | . | / | /
Cn1c(CC(=O)Nc2ccccc2F)nnc1SCC(=O)Nc1nncs1 | . | 37.7 | . | . | . | .
Cc1ccc(Nc2cc(C)c3c(O)cccc3n2)cc1C | . | . | . | . | / | /
Cc1c(CC(=O)N2CCN(C(=O)C3COc4ccccc4O3)CC2)c(=O)oc2cc(O)ccc12 (stereo unspecified) | 23.7 | 29.6 | . | . | . | .
COCc1cc(C)nc2sc(C(=O)Nc3ccccc3Br)c(N)c12 | . | 35.9 | . | . | . | .
O=C1c2cc(CO)cc(O)c2C(=O)c2c(O[C@@H]3OC(CO)[C@@H](O)[C@@H](O)[C@@H]3O)cccc21 (stereo partly specified) | . | . | . | . | / | /
O=c1oc2cc(O)ccc2c2oc3cc(O)ccc3c12 | . | 26.2 | . | . | . | .
SMILES | procasp3 activ | procasp7 counter | PP5 primary | PP1 inh | PC3 dual counter | Procasp7 act
C/C=C(\C)C(=O)Nc1cccc(C2=NOC3(C2)C[C@@H](C(N)=O)N(C(=O)c2ccccc2C(=O)c2ccccc2)C3)c1 (stereo partly specified) | . | . | . | . | / | /
CCOc1ccc(-n2c(SCC(=O)Nc3ccc(OC)cc3)nc3c(c2=O)SCC3)cc1 | . | 68 | . | . | . | .
COc1ccc2nc(NC(=O)c3sc4nc(C)cc(C)c4c3N)sc2c1 | . | 71.5 | . | . | . | .
OC[C@@H]1[C@@H](c2ccccc2)C(c2ccccc2)=NN1c1ccccc1 | . | 31 | / | / | . | .
CC(C)c1ccc2oc(-c3ccc(NC(=O)c4ncn[nH]4)cc3)nc2c1 | . | . | . | . | / | /
Cc1ccc(S(=O)(=O)NCCC(=O)N2CCC(C)CC2)cc1 | . | . | . | . | / | /
Cc1ccc(CNC(=O)c2ccc(N3CCC4(CC3)CC(c3ccccc3)=NO4)c(NC(=O)c3c(Cl)cccc3Cl)c2)cc1 | . | . | . | . | / | /
Cc1ccc(Cn2nnc3c(=O)[nH]c(C4CCN(S(=O)(=O)c5ccccc5)CC4)nc32)cc1 | . | . | . | . | / | /
C#CCOCCOCCOCCNc1nc(N2CCN(C(=O)CCCCCCCCCCNC(=O)[C@H](CO)n3cc(CCCSC)nn3)CC2)nc(N2CCN(C(=O)CCCCCCCCCCNC(=O)[C@H](CCCCN)n3cc(CCO)nn3)CC2)n1 | . | . | / | / | / | /
CCOC(=O)c1nc(Nc2cc(Cl)ccc2OC)c2ccccc2n1 | . | 26 | . | . | . | .
COc1ccc(C2C(C(=O)c3ccco3)=C(O)C(=O)N2c2nnc(C)s2)cc1 (stereo unspecified) | . | . | . | . | / | /
Clc1ccc(CSc2ccc(-c3cccnc3)nn2)cc1 | . | . | . | . | / | /
COc1cccc(-c2cc3nc(-c4ccccc4)cc(N4CCC5(CC4)OCCO5)n3n2)c1 | 31.7 | 38.1 | . | . | . | .
CCOC(=O)C1=C(C)NC(=O)NC1c1ccc(N2CCC(c3ccccc3)=N2)cc1 (stereo unspecified) | 31.1 | 72.4 | . | . | . | .
NC(=S)Cc1ccc(Cl)cc1Cl | . | . | . | . | / | /
CN1CCN(c2cc(-c3ccccc3)nc3cc(-c4ccc(F)cc4)nn23)CC1 | . | . | . | . | / | /
COc1ccc2sc(-c3ccc(N(C)C)cc3)c(C#CC(C)(C)O)c2c1 | 48.7 | 69.6 | . | . | . | .
CCCN(CC(=O)Nc1ccc(Cl)cc1Cl)C(=O)/C=C/c1cc(OC)ccc1OC | . | 36.5 | . | . | . | .
CCN(CC)c1ccc(/C=N/NC(=O)c2nnn(-c3nonc3N)c2C(C)C)c(O)c1 | 59 | 44 | . | . | . | .
Cc1cccc(C2=NN(c3ccccc3)[C@H](CO)[C@H]2c2ccc(Cl)cc2)c1 | . | . | / | / | / | /
Cc1ccc(S(=O)(=O)N2CCOCC2)cc1C(=O)NCC1CCCCC1 | . | . | . | . | / | /
O=c1c(O)c(-c2ccc3c(c2)OCO3)oc2ccccc12 | 37.2 | 29.8 | . | . | 22.7 | .
COc1ccc(CCNC(=O)c2ccc3c(c2)NC(=O)C(CSCc2cc(C)ccc2C)N3)cc1OC (stereo unspecified) | . | . | . | . | / | /
COc1cc(/C=C/C(=O)Nc2nc3ccc(S(=O)(=O)N(C)C)cc3s2)cc(OC)c1OC | . | 35 | . | . | . | .
Cc1c(CCC(=O)NCCCN2CCCC2=O)c(=O)oc2c(C)c(O)ccc12 | 28 | 26 | . | . | . | .
COc1cccc(CN(C)C(=O)c2ccccc2SCC(=O)N2CCCC2)c1 | . | . | . | . | / | /
CC(NC(=O)c1ccc2c(c1)OCCO2)c1ccc(S(N)(=O)=O)cc1 (stereo unspecified) | . | . | . | . | / | /
COc1ccccc1CNC(=O)COC(=O)C1CCN(S(=O)(=O)c2ccccc2)CC1 | . | . | . | . | / | /
COc1ccc(-c2c(C#N)c(N)nc3c2CCc2ccccc2-3)cc1OC | 34.2 | 65.2 | . | . | . | .
